From ChEMBL document CHEMBL1156077, “Piperazinyl-glutamate-pyrimidines as potent P2Y12 antagonists for inhibition of platelet aggregation” (Bioorg Med Chem Lett, 2009)

What was measured:
P2Y purinoceptor 12 [1] = target: T1, P2Y purinoceptor 12 (Homo sapiens, UniProt Q9H244); assay: Binding affinity at human recombinant P2Y12 receptor expressed in CHO cells by radioligand binding assay; assay type: cell-based
In short: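 Washed membranes from CHO cells transfected with synthetic human P2Y12 gene. Compounds as 7-point threefold dilutions, triplicate, 1 h at room temperature. Nonspecific binding defined with 300 nM 2-MeSADP. Filtered, washed with ice-cold Tris pH 7.4. Single-site fit; IC50 converted to Ki by Cheng–Prusoff, geometric mean of n≥2.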

P2Y purinoceptor 12 [2] = target: T1, P2Y purinoceptor 12; assay: Ratio of compound IC50 to thienopyrimidine IC50 for P2Y12 receptor in human platelet rich plasma assessed as inhibition of ADP-induced platelet aggregation by light transmission aggregometry
In short: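 Human platelet-rich plasma was pre-incubated 5 min at 37 °C with compound across seven concentrations (10 down to 0.156). Aggregation was started with ADP (20, final) and followed by light transmission at 626 nm for 15 min at 37 °C. Duplicate concentration-response data were read at the 15-min end-point. IC50 was divided by the IC50 of the thienopyrimidine reference run on the same plate.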

P2Y purinoceptor 12 [3] = target: T1, P2Y purinoceptor 12; assay: Ratio of compound IC50 to AZD-6140 IC50 for P2Y12 receptor in human platelet rich plasma assessed as inhibition of ADP-induced platelet aggregation by light transmission aggregometry
In short: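 Human platelet-rich plasma was pre-incubated 5 min at 37 °C with compound across seven concentrations (10 down to 0.156). Aggregation was started with ADP (20, final) and followed by light transmission at 626 nm for 15 min at 37 °C. Duplicate concentration-response data were read at the 15-min end-point. IC50 was divided by the IC50 of AZD-6140 run on the same plate.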

[4] = Selectivity for human P2Y12 receptor over P2Y13
[5] = Selectivity for human P2Y12 receptor over P2Y1

T1 sequence (Q9H244 whole entry): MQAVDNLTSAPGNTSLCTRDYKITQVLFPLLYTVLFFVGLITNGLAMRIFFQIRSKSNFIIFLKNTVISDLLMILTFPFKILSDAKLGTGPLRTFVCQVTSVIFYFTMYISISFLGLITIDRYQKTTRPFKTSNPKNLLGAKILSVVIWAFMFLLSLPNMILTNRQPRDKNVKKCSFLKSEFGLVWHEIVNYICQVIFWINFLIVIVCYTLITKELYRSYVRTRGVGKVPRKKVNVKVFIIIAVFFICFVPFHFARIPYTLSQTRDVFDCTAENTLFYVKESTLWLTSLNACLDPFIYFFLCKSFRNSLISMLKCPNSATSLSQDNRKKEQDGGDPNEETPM

Row | Ki (P2Y purinoceptor 12 [1]) [nM] | Ratio IC50 (P2Y purinoceptor 12 [2]) | Ratio IC50 (P2Y purinoceptor 12 [3]) | fold change (FC) [4] | fold change (FC) [5] | SMILES
1 | 4.3 | 0.3 | 1.2 | > 340 | > 340 | CCCCCOC(=O)N1CCN(C(=O)[C@H](CCC(=O)O)NC(=O)c2cc(N3CCC(COCCOC)CC3)nc(-c3ccccc3)n2)CC1
2 | 1.2 | 1.2 | 8.8 | > 340 | > 340 | CCCCCOC(=O)N1CCN(C(=O)[C@H](CCC(=O)O)NC(=O)c2cc(OCCOC)nc(-c3ccccc3)n2)CC1
3 | 72 | 1.1 | 4.3 | > 340 | > 340 | CCCCOC(=O)N1CCN(C(=O)[C@H](CCC(=O)O)NC(=O)c2cc(OCCN(CC)CC)nc(-c3ccccc3)n2)CC1
4 | 0.61 | 0.2 | 0.8 | > 340 | > 340 | CCCCCOC(=O)N1CCN(C(=O)[C@H](CCC(=O)O)NC(=O)c2cc(N3CCC(CN(CC)CC)CC3)nc(-c3ccccc3)n2)CC1
5 | 11 | 0.3 | 1.7 | > 340 | > 340 | CCCCOC(=O)N1CCN(C(=O)[C@H](CCC(=O)O)NC(=O)c2cc(OC3CCNCC3)nc(-c3ccccc3)n2)CC1
6 | 5.3 | 0.2 | 0.8 | > 340 | > 340 | CCCCCOC(=O)N1CCN(C(=O)[C@H](CCC(=O)O)NC(=O)c2cc(N3CCC(OCCOC)CC3)nc(-c3ccccc3)n2)CC1
7 | 7.4 |  |  | > 340 | > 340 | CCCCCOC(=O)N1CCN(C(=O)[C@H](CCC(=O)O)NC(=O)c2nc(-c3ccccc3)cc(N3CCC(OC)CC3)n2)CC1
8 | 123 |  |  | > 340 | > 340 | CCCCOC(=O)N1CCN(C(=O)[C@H](CCC(=O)O)NC(=O)c2cc(OC(CC)C(=O)N(CC)CC)nc(-c3ccccc3)n2)CC1 (stereo not given in full)
9 | 1.4 | 0.4 | 2.7 | > 340 | > 340 | CCCCOC(=O)N1CCN(C(=O)[C@H](CCC(=O)O)NC(=O)c2cc(N3CCC(OC)CC3)nc(-c3ccccc3)n2)CC1
10 | 2.9 | 0.3 | 1.5 | > 340 | > 340 | CCCCCOC(=O)N1CCN(C(=O)[C@H](CCC(=O)O)NC(=O)c2cc(N3CCN(C(=O)N(C)C)CC3)nc(-c3ccccc3)n2)CC1
11 | 0.92 | 0.2 | 1.1 | > 340 | > 340 | CCCCCOC(=O)N1CCN(C(=O)[C@H](CCC(=O)O)NC(=O)c2cc(N3CCC(CC(=O)N4CCC4)CC3)nc(-c3ccccc3)n2)CC1
12 | 2.1 | 0.2 | 1.5 | > 340 | > 340 | CCCCCOC(=O)N1CCN(C(=O)[C@H](CCC(=O)O)NC(=O)c2cc(N3CCN(CC(=O)N4CCCC4)CC3)nc(-c3ccccc3)n2)CC1
13 | 5.8 | 1 | 4.7 | > 340 | > 340 | CCCCCOC(=O)N1CCN(C(=O)[C@H](CCC(=O)O)NC(=O)c2nc(-c3ccccc3)cc(N3CCN(C(N)=O)CC3)n2)CC1
14 | 0.67 | 0.3 | 1.6 | > 340 | > 340 | CCCCCOC(=O)N1CCN(C(=O)[C@H](CCC(=O)O)NC(=O)c2cc(N3CCC(CC(=O)NCC)CC3)nc(-c3ccccc3)n2)CC1
15 | 9.4 | 0.9 | 3.5 | > 340 | > 340 | CCCCCOC(=O)N1CCN(C(=O)[C@H](CCC(=O)O)NC(=O)c2cc(NC3CCN(C(C)C)CC3)nc(-c3ccccc3)n2)CC1
16 | 3.6 | 0.5 | 1.8 | > 340 | > 340 | CCCCCOC(=O)N1CCN(C(=O)[C@H](CCC(=O)O)NC(=O)c2nc(-c3ccccc3)cc(N3CCC(C(=O)N4CCCC4)CC3)n2)CC1

Row | Ki (P2Y purinoceptor 12 [1]) [nM] | Ratio IC50 (P2Y purinoceptor 12 [2]) | Ratio IC50 (P2Y purinoceptor 12 [3]) | fold change (FC) [4] | fold change (FC) [5] | SMILES
17 | 4.8 | 0.6 | 1.7 | > 340 | > 340 | CCCCCOC(=O)N1CCN(C(=O)[C@H](CCC(=O)O)NC(=O)c2cc(NCCCN(C)C)nc(-c3ccccc3)n2)CC1
18 | 1.6 | 0.3 | 2 | > 340 | > 340 | CCCCCOC(=O)N1CCN(C(=O)[C@H](CCC(=O)O)NC(=O)c2cc(N3CCC(CC(=O)N4CCCC4)CC3)nc(-c3ccccc3)n2)CC1
19 | 11 | 1.2 | 6.6 | > 340 | > 340 | CCCCCOC(=O)N1CCN(C(=O)[C@H](CCC(=O)O)NC(=O)c2nc(OCCCN3CCOCC3)cc(-c3ccccc3)n2)CC1
20 | 10 |  |  | > 340 | > 340 | CCCCCOC(=O)N1CCN(C(=O)[C@H](CCC(=O)O)NC(=O)c2nc(-c3ccccc3)cc(N3CCC(OCCO)CC3)n2)CC1
21 | 1.2 |  |  | > 340 | > 340 | CCCCCOC(=O)N1CCN(C(=O)[C@H](CCC(=O)O)NC(=O)c2nc(OCCOC)cc(-c3ccccc3)n2)CC1
22 | 38 |  |  | > 340 | > 340 | CCCCCOC(=O)N1CCN(C(=O)[C@H](CCC(=O)O)NC(=O)c2nc(NCCCN(C)C)cc(-c3ccccc3)n2)CC1
23 | 11 |  |  | > 340 | > 340 | CCCCCOC(=O)N1CCN(C(=O)[C@H](CCC(=O)O)NC(=O)c2nc(-c3ccccc3)cc(N3CCOCC3)n2)CC1
24 | 5.2 |  |  | > 340 | > 340 | CCCCCOC(=O)N1CCN(C(=O)[C@H](CCC(=O)O)NC(=O)c2nc(NCCOC)cc(-c3ccccc3)n2)CC1
25 | 1.7 | 0.2 | 0.8 |  |  | CCCCOC(=O)N1CCN(C(=O)[C@H](CCC(=O)O)NC(=O)c2cc(N3CCC(N4CCCC4)CC3)nc(-c3ccccc3)n2)CC1
26 | 7.5 |  |  | > 340 | > 340 | CCCCCOC(=O)N1CCN(C(=O)[C@H](CCC(=O)O)NC(=O)c2cc(N3CCC(C)CC3)nc(-c3ccccc3)n2)CC1
27 | 14 |  |  | > 340 | > 340 | CCCCCOC(=O)N1CCN(C(=O)[C@H](CCC(=O)O)NC(=O)c2nc(-c3ccccc3)cc(N3CCN(C(=O)N(C)C)CC3)n2)CC1
28 | 8.1 |  |  | > 340 | > 340 | CCCCCOC(=O)N1CCN(C(=O)[C@H](CCC(=O)O)NC(=O)c2nc(-c3ccccc3)cc(N3CCC(COCCOC)CC3)n2)CC1
29 | 19 |  |  | > 340 | > 340 | CCCCCOC(=O)N1CCN(C(=O)[C@H](CCC(=O)O)NC(=O)c2nc(NCC3CCNC3)cc(-c3ccccc3)n2)CC1 (stereo not given in full)
30 | 8.4 |  |  | > 340 | > 340 | CCCCCOC(=O)N1CCN(C(=O)[C@H](CCC(=O)O)NC(=O)c2nc(-c3ccccc3)cc(N3CCC(CCOC)CC3)n2)CC1
31 | 35 |  |  | > 340 | > 340 | CCCCCOC(=O)N1CCN(C(=O)[C@H](CCC(=O)O)NC(=O)c2nc(NC3CCN(C(C)C)CC3)cc(-c3ccccc3)n2)CC1
32 | 184 |  |  | > 340 | > 340 | CCCCCOC(=O)N1CCN(C(=O)[C@H](CCC(=O)O)NC(=O)c2nc(OCCN(CC)CC)cc(-c3ccccc3)n2)CC1
